Shown are actives, neighbours in structure and some others; about 2.2% of the full set was active somewhere.
Cneo AK release = Cryptococcus neoformans lysis via adenylate kinase release. C. neoformans lysis, adenylate kinase release luminescence, 4 h; normalised: neutral wells 0, clomiphene wells 100. lysis activity, % at 15 µM. 360,000 compounds, 0.2% hits. AID 651654;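 active = mean lysis activity across replicates of at least 80%, whatever share of replicates individually reach that level; inactive = mean lysis activity below 80%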
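Material: C. neoformans cells; Schedule: 4 h static compound exposure, 37 °C, read 1 h post-reagent; Measured by: adenylate kinase release luminescence; Read-out: signal increase indicating cell lysis; Controls: Clomiphene as positive lysis control.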
Ecoli rRNA inh = selective bacterial rRNA inhibition in E. coli; E. coli WT GFP vs humanized-ribosome RFP mutants, fluorescence, 24 h; hits give low values; DMSO median 0, no signal -100; GFP signal change (wild-type ribosome), % (no concentration beside the values); 350,000 compounds, 1.6% hits; AID 720706;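 active = significant combined selectivity score with lowered wild-type GFP, culture density cut under 30%, mutant RFP and density less affected; inactive = any of these conditions unmet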
CR mimetic SO = yeast age-related superoxide inhibition as caloric restriction mimetic; AID 2690; superoxide response (% of plate mean), % at 10 µM; S. cerevisiae aged cells, superoxide DHE fluorescence; hits give low values; 330,000 compounds, 0.18% hits;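 active = superoxide response under a set limit, about three screen SD below normal, cut at about 65% in these data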;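 also: yeast aged for seven days with compound at 30 °C before DHE staining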
PglD inh = PglD (C. jejuni) enzyme inhibition | 360,000 compounds, 0.098% hits | inhibition, % at 12.5 µM | purified PglD enzyme, DTNB colorimetric CoA detection | AID 602405; in the data active = inhibition above about 16%, passing the limit was not always enough
Mot1-301 SUMO = inhibitors of SUMOylation pathway: yeast Mot1-301 growth rescue; 320,000 compounds, 1% hits; growth rescue, % at 18.8 µM; S. cerevisiae Mot1-301 growth rescue, ATP luminescence, 38.5C; percent above DMSO median, 100 means doubled;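 active = every valid replicate shows activation above 250% relative to neutral control wells; inactive = the rest, any valid replicate at or below 250%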
Superoxide pick = confirmation of caloric restriction mimetics inhibiting yeast age-related superoxide; shares compounds with CR mimetic SO; S. cerevisiae aging, superoxide DHE fluorescence; hits give low values; superoxide response (% of plate), % at 10 µM; 850 compounds, 1% hits; AID 434994;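 active = superoxide signal below 65% of the plate average of sample wells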;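 also: cells aged with compound for 7 days at 30 degrees C before staining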
DHE counter = compound alters DHE oxidation or fluorescence in yeast; shares compounds with CR mimetic SO; S. cerevisiae BY4741, flow cytometry; hits give low values; fluorescence response, % at 10 µM; 850 tested, under 10 active;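 active = fluorescence response below 15%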;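 also: lower means stronger quenching of DHE signal or ROS scavenging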
Large screens that a line does not name were inactive (follow-up assays come after a bar, where shown).

COc1ccccc1N1CCN(S(=O)(=O)c2cn(C)cn2)CC1	CR mimetic SO 65 | Superoxide pick inactive | DHE counter inactive
CNC[C@@H]1Oc2c(NC(=O)Nc3ccc(OC)cc3)cccc2C(=O)N([C@@H](C)CO)C[C@H]1C	none (no result: Cneo AK release, CR mimetic SO, PglD inh, Mot1-301 SUMO)
OC(CN1CCOCC1)Cn1c2ccccc2c2ccccc21 (stereo not given)	CR mimetic SO 44 | Superoxide pick inactive | DHE counter inactive
CCOC(=O)c1ccccc1N/C=C/C(=O)c1cccs1	CR mimetic SO 63.4 (no result: Cneo AK release, PglD inh) | Superoxide pick inactive | DHE counter inactive
Cn1ncc(C#N)c1NC(=O)C1CC(c2ccc(Cl)c(Cl)c2)=NO1 (stereo not given)	none (no result: Ecoli rRNA inh)
CC(/C=N/N1CCN(Cc2ccccc2)CC1)=C\c1ccccc1	none (no result: Cneo AK release, PglD inh)
O=C(N/N=C/c1ccco1)c1[nH]ncc1Br	CR mimetic SO 61 | Superoxide pick inactive | DHE counter inactive
O=C(C[C@@H]1C[C@@H]2c3cc(NC(=O)NC4CCCCC4)ccc3O[C@@H]2[C@H](CO)O1)NC1CCCC1	none (no result: Cneo AK release, CR mimetic SO, PglD inh, Mot1-301 SUMO)
COC(=O)c1sccc1NC(=S)N1CCC(C(N)=O)CC1	none (no result: Cneo AK release, PglD inh)
C[C@H]1CN([C@@H](C)CO)C(=O)Cc2cc(NC(=O)Nc3ccc4c(c3)OCO4)ccc2O[C@@H]1CN(C)Cc1ccc(Cl)c(Cl)c1	none (no result: CR mimetic SO, Mot1-301 SUMO)
Cc1ccc(S(=O)(=O)NCC[C@@H]2CC[C@@H](NC(=O)c3ccccn3)[C@H](CO)O2)cc1	none (no result: CR mimetic SO, Mot1-301 SUMO)
NNC(=O)CCn1c2ccccc2c2ccccc21	none (no result: Cneo AK release, PglD inh) | Superoxide pick inactive | DHE counter inactive
O=C(COn1nnc2ccc(C(F)(F)F)cc21)Nc1nnc(-c2ccccc2)o1	CR mimetic SO 60 (no result: Ecoli rRNA inh) | Superoxide pick inactive | DHE counter inactive
O=C(CN1CCN(c2ccccn2)CC1)Nc1ccc(OC(F)(F)F)cc1	none | Superoxide pick inactive | DHE counter inactive
O=C(N/N=C/c1ccccc1)c1[nH]ncc1Br	none (no result: Cneo AK release, PglD inh)
Cc1ccc(NC(=O)c2sc3nc(C)cc(C)c3c2N)cc1	CR mimetic SO 56 | Superoxide pick inactive | DHE counter inactive
CCN(Cc1ccccc1)S(=O)(=O)c1ccc2c(c1)NC(=O)CC(=O)N2	none (no result: Cneo AK release, PglD inh)
Cc1ccc(C(=O)SC2=NCCS2)cc1	CR mimetic SO 57.8 (no result: PglD inh) | Superoxide pick inactive | DHE counter inactive
CSCCC(=O)NC1CC(C)(C)Cc2c1cnn2-c1ccccc1C (stereo not given)	none
C=CCOn1c(=O)c(-c2cccs2)[n+]([O-])c2ccccc21	CR mimetic SO 62 (no result: Ecoli rRNA inh) | Superoxide pick inactive | DHE counter inactive
COc1ccccc1-c1c(C)oc2c(CN3CCOCC3)c(O)ccc2c1=O	none
CC=Cc1ccc2n(c1=O)C[C@H]1[C@H](CO)[C@@H](C(=O)N3CCOCC3)N(Cc3ccccc3)[C@@H]21 (mixture of isomers)	none (no result: CR mimetic SO, Mot1-301 SUMO)
COc1ccc(-c2sc3cc4c(cc3c2C#CCO)OCO4)cc1	CR mimetic SO 63 (no result: Ecoli rRNA inh) | Superoxide pick inactive | DHE counter inactive
COC(=O)c1cccc(S(=O)(=O)N2CCCC2)c1	none (no result: Ecoli rRNA inh) | Superoxide pick inactive | DHE counter inactive
Cc1cccc(NS(=O)(=O)c2cc(C(=O)N3CCN(C)CC3)ccc2C)c1	CR mimetic SO 64.3 (no result: Ecoli rRNA inh) | Superoxide pick inactive | DHE counter inactive
C[C@@H]1CN([C@H](C)CO)C(=O)c2cccc(NC(=O)Nc3ccc(F)cc3)c2O[C@@H]1CN(C)CC1CC1	none (no result: CR mimetic SO, Mot1-301 SUMO)
COC(=O)C[C@@H]1CC[C@@H]2[C@@H](COc3ccc(NC(=O)c4cc(F)cc(F)c4)cc3C(=O)N2C)O1	none (no result: CR mimetic SO, Mot1-301 SUMO)
CC1(C)CC(=O)c2c(-c3cccs3)n[nH]c2C1	CR mimetic SO 64 (no result: Ecoli rRNA inh) | Superoxide pick inactive | DHE counter inactive
CC=Cc1ccc2n(c1=O)C[C@H]1[C@H](CO)[C@@H](C(=O)N3CCc4ccccc4C3)N(C(=O)CC)[C@@H]21 (mixture of isomers)	none (no result: CR mimetic SO, Mot1-301 SUMO)
COCC(=O)N[C@H]1C=C[C@@H](CC(=O)N2CCCCC2)O[C@@H]1CO	none (no result: CR mimetic SO, Mot1-301 SUMO)
Cc1cc(NC(=O)c2sc(Nc3cccc(C(F)(F)F)c3)nc2N)no1	none (no result: Ecoli rRNA inh)
CCn1c(SCC(=O)Nc2ccc(C(=O)OC)cc2)nnc1-c1cccs1	none (no result: Ecoli rRNA inh) | Superoxide pick inactive | DHE counter inactive
O=C(CSc1ccc(-c2nc3ccccc3[nH]2)cn1)Nc1ccc(S(=O)(=O)N2CCCC2)cc1	CR mimetic SO 64.5 (no result: Cneo AK release, Ecoli rRNA inh, PglD inh) | Superoxide pick inactive | DHE counter inactive
CCOC(=O)c1c(C)nc2ccc(Cl)cc2c1-c1ccccc1	CR mimetic SO 62.2 (no result: Cneo AK release, PglD inh) | Superoxide pick inactive | DHE counter inactive
O=S(=O)(c1ccccc1)N1C[C@@H]2N[C@H](C1)C2c1ccc(/C=C/c2ccccc2)cc1 (stereo not given in full)	none (no result: Cneo AK release, CR mimetic SO, PglD inh, Mot1-301 SUMO)
Cc1cccc(-c2cc3nc(-c4ccccc4)cc(=O)n3[nH]2)c1	none | Superoxide pick inactive | DHE counter inactive
Cc1cccc(C2Nc3ccccc3C(=O)N2CCc2ccccc2)n1 (stereo not given)	none
Cc1cc2ccccn2c1C(=O)c1ccccc1F	CR mimetic SO 61.5 | Superoxide pick inactive | DHE counter inactive
CCCc1c(NC(=O)Nc2ccc(F)cc2)cnn1-c1ccccc1	CR mimetic SO 60.5 (no result: Cneo AK release, PglD inh) | Superoxide pick inactive | DHE counter inactive
Cc1ccc(CSCCNC(=O)CCSc2ccccc2)cc1	none (no result: Ecoli rRNA inh)
CCCOc1ccc(NC(=O)C2CC(=O)N3CCCN=C3S2)cc1 (stereo not given)	CR mimetic SO 65.0 (no result: Ecoli rRNA inh) | Superoxide pick inactive | DHE counter inactive
CC(=O)c1cccc(Nc2nc(-c3ccccc3)nc3ccccc23)c1	none
COC(=O)c1ccccc1NS(=O)(=O)c1ccc(F)cc1	none (no result: Ecoli rRNA inh) | Superoxide pick inactive | DHE counter inactive
CCc1c(C)nc2cc(-c3ccccc3)[nH]n2c1=O	none | Superoxide pick inactive | DHE counter inactive
CCCCCN(C(=O)CCC(=O)OCc1ccccc1C)c1c(N)n(CCCC)c(=O)[nH]c1=O	none
COc1ccccc1NC(=O)Nc1ccc2c(c1)C(=O)N(C)C[C@@H](OC)[C@H](C)CN(C)[C@H](C)CO2	none (no result: CR mimetic SO, Mot1-301 SUMO)
OCCNCC(O)Cn1c2ccccc2c2ccccc21 (stereo not given)	none (no result: Cneo AK release, PglD inh) | Superoxide pick inactive | DHE counter inactive
COc1ccc(/C(C#N)=C/c2ccccn2)cc1	CR mimetic SO 58 | Superoxide pick inactive | DHE counter inactive
C/C=C/c1ccc([C@@H]2[C@H]3CN(Cc4ccc(F)cc4)CC(=O)N3[C@H]2CO)cc1	none (no result: Cneo AK release, CR mimetic SO, PglD inh, Mot1-301 SUMO)
O=C(Nc1ccccc1)N[C@H]1CC[C@H](CCNS(=O)(=O)c2cccc(F)c2)O[C@H]1CO	none (no result: CR mimetic SO, Mot1-301 SUMO)

Assay outcomes as filed in PubChem.
